Measured values taken from ChEMBL document CHEMBL3877271, “Antagonizing STAT3 activation with benzo[b]thiophene 1, 1-dioxide based small molecules” (Eur J Med Chem, 2017).
pIC50: −log10 of the molar value. The source made the active and inactive calls. The rule behind the calls is not given here.

Experiments:
[1] = Antiproliferative activity against human HCT116 cells after 72 hrs by MTT assay; type: functional, cell-based; conditions: HCT-116, 72 h
In short: (§1)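 Cells in RPMI-1640 with 10% FBS, penicillin/streptomycin, 37 °C, 5% CO₂; seeded 3000-5000 cells/well, left overnight (16 h), then medium replaced with fresh medium holding serial dilutions in triplicate for 72 h. MTT read-out; viability = absorbance of treated/solvent control × 100%. Stattic served as reference.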

[2] = Antiproliferative activity against human MCF7 cells after 72 hrs by MTT assay; type: functional, cell-based; conditions: MCF7, 72 h; in short: as §1
[3] = Antiproliferative activity against human A549 cells after 72 hrs by MTT assay; type: functional, cell-based; conditions: A549, 72 h; in short: as §1
[4] = Antiproliferative activity against human MDA-MB-231 cells after 72 hrs by MTT assay; type: functional, cell-based; conditions: MDA-MB-231, 72 h; in short: as §1
A549 = assay: Potency index, ratio of stattic IC50 to compound IC50 for human A549 cells; type: functional
HCT-116 = assay: Potency index, ratio of stattic IC50 to compound IC50 for human HCT116 cells; type: functional
MCF7 = assay: Potency index, ratio of stattic IC50 to compound IC50 for human MCF7 cells; type: functional
MDA-MB-231 = assay: Potency index, ratio of stattic IC50 to compound IC50 for human MDA-MB-231 cells; type: functional
[5] = molecular target: Signal transducer and activator of transcription 3 (Homo sapiens) (UniProt P40763); assay: Inhibition of STAT3 dimer DNA binding activity in human MDA-MB-231 nuclear extract at 5 uM preincubated for 24 hrs followed by addition of [32P]hSIE by electrophoretic mobility shift assay
In short: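 Cells treated 24 h in fresh growth medium. Nuclear extracts of equal total protein incubated with ³²P-labelled hSIE oligonucleotide probe and resolved by EMSA; Stattic 5 µM as comparator.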

[6] = Antitumor activity against mouse 4T1 cells implanted in ICR mouse assessed as tumor growth inhibition at 1 mg/kg, ip administered once in 4 days for 11 days measured on day 12 relative to control; type: functional; conditions: 4T1, ip, read-out: TGI
In short: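 Male ICR mice, 5 weeks old, inoculated with 2 × 10⁶ 4T1 cells at the right armpit. At 24 h, randomised into groups of 6 and dosed i.p.; vehicle PBS/DMSO (8:2) daily for 11 days. Killed day 12; tumours weighed; TI% = (1 − mean treated/mean control weight) × 100. Tumour p-STAT3 and STAT3 assessed by western blot.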

Mus musculus = assay: Toxicity in ICR mouse implanted with mouse 4T1 cells assessed as body weight loss at 1 mg/kg, ip administered once in 4 days for 11 days measured daily during compound dosing; type: organism-based; conditions: in vivo
In short: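 4T1-bearing male ICR mice (5 weeks, 6/group), dosed i.p. with PBS/DMSO (8:2) vehicle control. Body weight recorded daily. BI% = (1 − mean treated/mean control body weight) × 100.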

Signal transducer and activator of transcription 3 (Homo sapiens), sequence (P40763 whole entry): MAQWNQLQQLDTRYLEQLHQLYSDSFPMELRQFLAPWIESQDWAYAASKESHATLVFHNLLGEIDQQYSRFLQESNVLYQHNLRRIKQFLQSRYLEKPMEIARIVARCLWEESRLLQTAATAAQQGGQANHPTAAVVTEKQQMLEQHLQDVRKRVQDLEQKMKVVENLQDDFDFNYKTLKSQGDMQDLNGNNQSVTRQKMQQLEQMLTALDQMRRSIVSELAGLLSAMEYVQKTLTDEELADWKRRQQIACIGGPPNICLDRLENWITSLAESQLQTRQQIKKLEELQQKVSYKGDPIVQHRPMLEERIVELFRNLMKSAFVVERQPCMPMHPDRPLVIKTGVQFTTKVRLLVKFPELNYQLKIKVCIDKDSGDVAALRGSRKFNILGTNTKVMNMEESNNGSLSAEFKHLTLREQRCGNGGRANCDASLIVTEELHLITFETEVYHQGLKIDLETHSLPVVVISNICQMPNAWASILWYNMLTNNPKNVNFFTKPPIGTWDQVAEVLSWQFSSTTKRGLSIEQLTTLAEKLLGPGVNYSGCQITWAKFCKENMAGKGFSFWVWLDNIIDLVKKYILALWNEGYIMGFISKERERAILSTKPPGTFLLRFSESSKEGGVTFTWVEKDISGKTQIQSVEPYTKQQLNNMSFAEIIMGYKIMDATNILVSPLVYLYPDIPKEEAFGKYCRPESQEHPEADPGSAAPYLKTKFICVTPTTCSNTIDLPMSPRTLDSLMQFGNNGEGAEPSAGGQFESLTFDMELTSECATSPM

Row | inhibition [5] | Compound | pIC50 [1] | pIC50 [2] | pIC50 [3] | pIC50 [4] | Ratio IC50 (A549) | Ratio IC50 (HCT-116) | Ratio IC50 (MCF7) | Ratio IC50 (MDA-MB-231) | inhibition in vivo at 1 mg/kg [6] [%] | Activity (Mus musculus)
1 | – | O=S1(=O)C=Cc2cccc(Nc3ccc(F)c(F)c3)c21 | 6.17 | 6.02 | 5.60 | 5.72 | – | – | – | – | – | –
2 | – | O=S1(=O)C=Cc2cccc(Nc3cccc(F)c3)c21 | 5.91 | 5.95 | 5.59 | 5.72 | – | – | – | – | – | –
3 | – | O=S1(=O)C=Cc2ccc(Nc3ccc(F)c(F)c3)cc21 | 5.52 | 5.58 | 5.81 | 5.52 | – | – | – | – | – | –
4 | – | Cc1ccc(Nc2cccc3c2S(=O)(=O)C=C3)cc1 | 5.40 | 5.72 | 5.57 | 5.81 | – | – | – | – | – | –
5 | – | O=S1(=O)C=Cc2ccc(Nc3cccc(OC(F)(F)F)c3)cc21 | 5.70 | 5.69 | 5.86 | 5.68 | – | – | – | – | – | –
6 | – | O=S1(=O)C=Cc2cccc(Nc3c(F)c(F)c(F)c(F)c3F)c21 | 5.47 | 5.64 | 5.46 | 5.35 | – | – | – | – | – | –
7 | – | COc1ccc(Nc2cccc3c2S(=O)(=O)C=C3)cc1 | 5.70 | 6.03 | 5.59 | 5.98 | – | – | – | – | – | –
8 | – | COc1cc(Nc2cccc3c2S(=O)(=O)C=C3)cc(OC)c1OC | 5.94 | 6.03 | 6.02 | 6.00 | – | – | – | – | – | –
9 | – | O=S1(=O)C=Cc2ccc(Nc3ccc(Cl)cc3)cc21 | 5.35 | 5.57 | 5.64 | 5.17 | – | – | – | – | – | –
10 | – | O=S1(=O)C=Cc2cccc(Nc3cc(C(F)(F)F)cc(C(F)(F)F)c3)c21 | 5.44 | 5.29 | 5.42 | 5.51 | – | – | – | – | – | –
11 | – | O=S1(=O)C=Cc2ccc(Nc3ccc(C(F)(F)F)cc3)cc21 | 5.87 | 5.90 | 5.94 | 5.89 | – | – | – | – | – | –
12 | – | O=S1(=O)C=Cc2cccc(Nc3ccccc3C(F)(F)F)c21 | 5.23 | 5.09 | 5.39 | 5.41 | – | – | – | – | – | –
13 | – | O=S1(=O)C=Cc2cccc(Nc3ccc(Cl)cc3)c21 | 6.59 | 6.17 | 5.98 | 5.92 | 1.4 - 7.2 | 1.4 - 7.2 | 1.4 - 7.2 | 1.4 - 7.2 | – | –
14 | – | O=S1(=O)C=Cc2cccc(Nc3ccc(C(F)(F)F)cc3)c21 | 5.84 | 5.74 | 5.61 | 5.92 | – | – | – | – | – | –
15 | Active | O=[N+]([O-])c1ccc2c(c1)S(=O)(=O)C=C2 | 5.97 | 5.63 | 5.36 | 5.77 | – | – | – | – | – | –
16 | – | Cc1cc(C)cc(Nc2cccc3c2S(=O)(=O)C=C3)c1 | < 5.00 | 5.06 | 5.32 | 5.51 | – | – | – | – | – | –
17 | – | N#Cc1cccc(Nc2ccc3c(c2)S(=O)(=O)C=C3)c1 | < 5.00 | < 5.00 | < 5.00 | < 5.00 | – | – | – | – | – | –
18 | – | O=S1(=O)C=Cc2cccc(Nc3ccc(OC(F)(F)F)cc3)c21 | 5.62 | 5.57 | 5.80 | 5.68 | – | – | – | – | – | –
19 | – | O=S1(=O)C=Cc2cccc(Nc3ccc(Cl)c(Cl)c3)c21 | 6.17 | 6.24 | 6.18 | 5.87 | – | – | – | – | – | –
20 | – | O=S1(=O)C=Cc2ccc(Nc3cccc(C(F)(F)F)c3)cc21 | 5.86 | 5.60 | 5.84 | 5.88 | – | – | – | – | – | –
21 | – | COc1cc(Nc2ccc3c(c2)S(=O)(=O)C=C3)cc(OC)c1OC | 5.85 | 5.65 | 5.73 | 5.84 | – | – | – | – | – | –
22 | – | O=S1(=O)C=Cc2ccc(Nc3ccc(Cl)c(Cl)c3)cc21 | 5.61 | 5.65 | 5.48 | 6.05 | – | – | – | – | – | –
23 | – | COc1ccc(Nc2ccc3c(c2)S(=O)(=O)C=C3)cc1 | 5.93 | 5.92 | 5.91 | 5.85 | – | – | – | – | – | –
24 | – | COc1ccccc1Nc1cccc2c1S(=O)(=O)C=C2 | 5.30 | 5.29 | 5.59 | 5.62 | – | – | – | – | – | –
25 | – | COc1cccc2c1C(=O)c1c(O)c3c(c(O)c1C2=O)C[C@@](O)(C(=O)CO)C[C@@H]3O[C@H]1C[C@H](N)[C@H](O)[C@H](C)O1 [DOXORUBICIN] | – | – | – | – | – | – | – | – | 67 | Toxic
